# Measurements taken from ChEMBL document CHEMBL4689842, “EUbOPEN Chemogenomics Library wave 1” (2021).
# Experiments:
# U2OS = experiment: Multiplex assay against U2OS; assay type: toxicity, cell-based; conditions: human
# Outline: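 At seeding, live cells were stained with Hoechst33342, BioTracker Green Microtubule Cytoskeleton Dye, MitoTracker Red and Annexin V Alexa Fluor 680. After compound addition they were imaged on a CQ1 microscope at 37°C and 5% CO2, and CellPathfinder machine-learning gating sorted them into Hoechst high-intensity objects or normal cells, with normal cells further split into healthy, pyknosed or fragmented nuclei and pyknosed cells into mitotic or apoptotic. Tubulin, mitochondrial-mass and membrane-permeability phenotypes are given as per cents of cells with healthy nuclei.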
# Fibroblast = experiment: Incucyte cell viability with human fibroblast; assay type: toxicity, cell-based; conditions: 10 µM, compound concentration 10 uM; also: filed as whole numbers so only -1 and 0 and 1 occur
# [1] = 12 h, 1 µM, compound concentration 1 uM, replicate 1
# [2] = 12 h, 1 µM, compound concentration 1 uM, replicate 2
# [3] = 12 h, 10 µM, compound concentration 10 uM, replicate 1
# [4] = 12 h, 10 µM, compound concentration 10 uM, replicate 2
# [5] = 24 h, 1 µM, compound concentration 1 uM, replicate 1
# [6] = 24 h, 1 µM, compound concentration 1 uM, replicate 2
# [7] = 24 h, 10 µM, compound concentration 10 uM, replicate 1
# [8] = 24 h, 10 µM, compound concentration 10 uM, replicate 2
structure (smiles),measurement,setting,value
COc1cc2c(Nc3ccc(NC(=O)c4ccccc4)cc3)ncnc2cc1OCCCN1CCOCC1,Population Apoptotic (%),U2OS; [1],18%
same,Population Fragmented Nuclei (%),U2OS; [1],8%
same,Population Healthy Nuclei (%),U2OS; [1],77%
same,Population Hoechst High Intensity Objects (%),U2OS; [1],1%
same,Population Membrane Permeable-Phenotype (%),U2OS; [1],63%
same,Population Mitochondria Different-Phenotype (%),U2OS; [1],24%
same,Population Mitotic Cells (%),U2OS; [1],81%
same,Population Normal (%),U2OS; [1],98%
same,Population Pyknosed Nuclei (%),U2OS; [1],13%
same,Population Tubulin-Different-Phenotype (%),U2OS; [1],99%
same,Total Cell Count,U2OS; [1],121
same,Population Apoptotic (%),U2OS; [2],0%
same,Population Fragmented Nuclei (%),U2OS; [2],20%
same,Population Healthy Nuclei (%),U2OS; [2],74%
same,Population Hoechst High Intensity Objects (%),U2OS; [2],12%
same,Population Membrane Permeable-Phenotype (%),U2OS; [2],67%
same,Population Mitochondria Different-Phenotype (%),U2OS; [2],14%
same,Population Mitotic Cells (%),U2OS; [2],100%
same,Population Normal (%),U2OS; [2],87%
same,Population Pyknosed Nuclei (%),U2OS; [2],5%
same,Population Tubulin-Different-Phenotype (%),U2OS; [2],92%
same,Total Cell Count,U2OS; [2],97
same,Population Apoptotic (%),U2OS; [3],44%
same,Population Fragmented Nuclei (%),U2OS; [3],5%
same,Population Healthy Nuclei (%),U2OS; [3],86%
same,Population Hoechst High Intensity Objects (%),U2OS; [3],3%
same,Population Membrane Permeable-Phenotype (%),U2OS; [3],10%
same,Population Mitochondria Different-Phenotype (%),U2OS; [3],24%
same,Population Mitotic Cells (%),U2OS; [3],55%
same,Population Normal (%),U2OS; [3],96%
same,Population Pyknosed Nuclei (%),U2OS; [3],7%
same,Total Cell Count,U2OS; [3],215
same,Population Apoptotic (%),U2OS; [4],0%
same,Population Fragmented Nuclei (%),U2OS; [4],10%
same,Population Healthy Nuclei (%),U2OS; [4],87%
same,Population Hoechst High Intensity Objects (%),U2OS; [4],11%
same,Population Membrane Permeable-Phenotype (%),U2OS; [4],13%
same,Population Mitochondria Different-Phenotype (%),U2OS; [4],38%
same,Population Mitotic Cells (%),U2OS; [4],100%
same,Population Normal (%),U2OS; [4],88%
same,Population Pyknosed Nuclei (%),U2OS; [4],2%
same,Population Tubulin-Different-Phenotype (%),U2OS; [4],14%
same,Total Cell Count,U2OS; [4],115
same,Population Apoptotic (%),U2OS; [5],19%
same,Population Fragmented Nuclei (%),U2OS; [5],16%
same,Population Healthy Nuclei (%),U2OS; [5],63%
same,Population Hoechst High Intensity Objects (%),U2OS; [5],2%
same,Population Membrane Permeable-Phenotype (%),U2OS; [5],48%
same,Population Mitochondria Different-Phenotype (%),U2OS; [5],39%
same,Population Mitotic Cells (%),U2OS; [5],80%
same,Population Normal (%),U2OS; [5],97%
same,Population Pyknosed Nuclei (%),U2OS; [5],19%
same,Population Tubulin-Different-Phenotype (%),U2OS; [5],98%
same,Total Cell Count,U2OS; [5],129
same,Population Apoptotic (%),U2OS; [6],26%
same,Population Fragmented Nuclei (%),U2OS; [6],24%
same,Population Healthy Nuclei (%),U2OS; [6],61%
same,Population Hoechst High Intensity Objects (%),U2OS; [6],7%
same,Population Membrane Permeable-Phenotype (%),U2OS; [6],44%
same,Population Mitochondria Different-Phenotype (%),U2OS; [6],43%
same,Population Mitotic Cells (%),U2OS; [6],73%
same,Population Normal (%),U2OS; [6],92%
same,Population Pyknosed Nuclei (%),U2OS; [6],14%
same,Population Tubulin-Different-Phenotype (%),U2OS; [6],95%
same,Total Cell Count,U2OS; [6],108
same,Population Apoptotic (%),U2OS; [7],18%
same,Population Fragmented Nuclei (%),U2OS; [7],7%
same,Population Healthy Nuclei (%),U2OS; [7],83%
same,Population Hoechst High Intensity Objects (%),U2OS; [7],8%
same,Population Membrane Permeable-Phenotype (%),U2OS; [7],13%
same,Population Mitochondria Different-Phenotype (%),U2OS; [7],37%
same,Population Mitotic Cells (%),U2OS; [7],81%
same,Population Normal (%),U2OS; [7],91%
same,Population Pyknosed Nuclei (%),U2OS; [7],9%
same,Population Tubulin-Different-Phenotype (%),U2OS; [7],18%
same,Total Cell Count,U2OS; [7],237
same,Population Apoptotic (%),U2OS; [8],25%
same,Population Fragmented Nuclei (%),U2OS; [8],14%
same,Population Healthy Nuclei (%),U2OS; [8],77%
same,Population Hoechst High Intensity Objects (%),U2OS; [8],10%
same,Population Membrane Permeable-Phenotype (%),U2OS; [8],14%
same,Population Mitochondria Different-Phenotype (%),U2OS; [8],25%
same,Population Mitotic Cells (%),U2OS; [8],75%
same,Population Normal (%),U2OS; [8],89%
same,Population Pyknosed Nuclei (%),U2OS; [8],8%
same,Population Tubulin-Different-Phenotype (%),U2OS; [8],22%
same,Total Cell Count,U2OS; [8],115
same,Growth Rate,"Fibroblast; 0 h, replicate number 2, timepoint 0 hours",1
same,Growth Rate,"Fibroblast; 6 h, replicate number 1, timepoint 6 hours",0
same,Growth Rate,"Fibroblast; 12 h, replicate number 1, timepoint 12 hours",0
same,Growth Rate,"Fibroblast; 18 h, replicate number 1, timepoint 18 hours",0
same,Growth Rate,"Fibroblast; 24 h, replicate number 1, timepoint 24 hours",0
